Data from ChEMBL document CHEMBL3588853, “Synthesis, biological evaluation, and molecular docking studies of novel 1-benzene acyl-2-(1-methylindol-3-yl)-benzimidazole derivatives as potential tubulin polymerization inhibitors” (Eur J Med Chem, 2015).

How the values were obtained:
[1] = test system: MCF7; test: Growth inhibition of human MCF7 cells assessed as inhibition of cell proliferation after 24 hrs by MTT assay; type: functional; conditions: MCF7, 24 h
Outline: (§1)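 Cells seeded at (1–5) × 10^3 per well and grown 12 h at 37 °C. Compounds added at increasing concentrations in medium with 10% FBS for 24 h. MTT dye then added, followed by 3–4 h at 37 °C. Medium discarded, formazan dissolved in DMSO and plate read. GI50 calculated relative to DMSO-treated control wells.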

[2] = molecular target: Tubulin (Bos taurus, UniProt Q6B856+Q862F3); test: Inhibition of bovine brain tubulin polymerization extent after 20 mins by turbidimetrically
Sequence of Tubulin (Q6B856 whole entry): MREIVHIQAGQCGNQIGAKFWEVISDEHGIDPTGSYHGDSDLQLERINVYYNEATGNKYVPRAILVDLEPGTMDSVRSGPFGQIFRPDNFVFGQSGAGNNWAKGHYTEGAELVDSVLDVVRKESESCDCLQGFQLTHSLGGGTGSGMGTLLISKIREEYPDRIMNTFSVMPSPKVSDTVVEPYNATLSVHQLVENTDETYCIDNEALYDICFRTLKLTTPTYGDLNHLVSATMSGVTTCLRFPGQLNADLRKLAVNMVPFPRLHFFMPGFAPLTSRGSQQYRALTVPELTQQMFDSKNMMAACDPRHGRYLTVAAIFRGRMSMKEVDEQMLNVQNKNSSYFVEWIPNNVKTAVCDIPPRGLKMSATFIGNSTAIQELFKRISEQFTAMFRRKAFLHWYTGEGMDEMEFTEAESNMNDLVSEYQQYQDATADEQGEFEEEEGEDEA
Sequence of Tubulin (Q862F3 whole entry): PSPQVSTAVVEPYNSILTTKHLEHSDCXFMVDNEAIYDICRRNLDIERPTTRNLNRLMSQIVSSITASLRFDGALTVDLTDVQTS

[3] = test system: A549; test: Growth inhibition of human A549 cells assessed as inhibition of cell proliferation after 24 hrs by MTT assay; type: functional; conditions: A549, 24 h; outline: as §1
[4] = test system: HepG2; test: Growth inhibition of human HepG2 cells assessed as inhibition of cell proliferation after 24 hrs by MTT assay; type: functional; conditions: HepG2, 24 h; outline: as §1
[5] = molecular target: Tubulin (Bos taurus) (UniProt Q6B856+Q862F3); conditions: at 5 µM
[6] = test system: A549; test: Induction of cell cycle arrest in human A549 cells assessed as accumulation at G0/G1 phase at 1 uM after 24 hrs by propidium iodide staining based flow cytometric analysis (reference value: 79.11%); type: functional
[7] = test system: A549; test: Induction of cell cycle arrest in human A549 cells assessed as accumulation at G2/M phase at 1 uM after 24 hrs by propidium iodide staining based flow cytometric analysis (reference value: 13.26%); type: functional
[8] = test system: A549; test: Induction of cell cycle arrest in human A549 cells assessed as accumulation at S phase at 1 uM after 24 hrs by propidium iodide staining based flow cytometric analysis (reference value: 7.63%); type: functional
[9] = test system: A549; test: Induction of cell cycle arrest in human A549 cells assessed as accumulation at SubG0 phase at 1 uM after 24 hrs by propidium iodide staining based flow cytometric analysis (reference value: 0%); type: functional
[10] = test system: A549; test: Induction of cell cycle arrest in human A549 cells assessed as accumulation at G0/G1 phase at 2 uM after 24 hrs by propidium iodide staining based flow cytometric analysis (reference value: 79.11%); type: functional
[11] = test system: A549; test: Induction of cell cycle arrest in human A549 cells assessed as accumulation at G2/M phase at 2 uM after 24 hrs by propidium iodide staining based flow cytometric analysis (reference value: 13.26%); type: functional
[12] = test system: A549; test: Induction of cell cycle arrest in human A549 cells assessed as accumulation at S phase at 2 uM after 24 hrs by propidium iodide staining based flow cytometric analysis (reference value: 7.63%); type: functional
[13] = test system: A549; test: Induction of cell cycle arrest in human A549 cells assessed as accumulation at SubG0 phase at 2 uM after 24 hrs by propidium iodide staining based flow cytometric analysis (reference value: 0%); type: functional
[14] = test system: A549; test: Induction of cell cycle arrest in human A549 cells assessed as accumulation at G0/G1 phase at 5 uM after 24 hrs by propidium iodide staining based flow cytometric analysis (reference value: 79.11%); type: functional
[15] = test system: A549; test: Induction of cell cycle arrest in human A549 cells assessed as accumulation at G2/M phase at 5 uM after 24 hrs by propidium iodide staining based flow cytometric analysis (reference value: 13.26%); type: functional
[16] = test system: A549; test: Induction of cell cycle arrest in human A549 cells assessed as accumulation at S phase at 5 uM after 24 hrs by propidium iodide staining based flow cytometric analysis (reference value: 7.63%); type: functional
[17] = test system: A549; test: Induction of cell cycle arrest in human A549 cells assessed as accumulation at SubG0 phase at 5 uM after 24 hrs by propidium iodide staining based flow cytometric analysis (reference value: 0%); type: functional
[18] = test system: A549; test: Induction of apoptosis in human A549 cells assessed as necrotic cells at 1 uM after 24 hrs by annexin V/PI double staining FACScalibur flow cytometry (reference value: 0.529%); type: functional
[19] = test system: A549; test: Induction of apoptosis in human A549 cells assessed as late apoptotic cells at 1 uM after 24 hrs by annexin V/PI double staining FACScalibur flow cytometry (reference value: 0.406 %); type: functional
[20] = test system: A549; test: Induction of apoptosis in human A549 cells assessed as early apoptotic cells at 1 uM after 24 hrs by annexin V/PI double staining FACScalibur flow cytometry (reference value: 0.061%); type: functional
[21] = test system: A549; test: Induction of apoptosis in human A549 cells assessed as viable cells at 1 uM after 24 hrs by annexin V/PI double staining FACScalibur flow cytometry (reference value: 99%); type: functional; conditions: A549, 24 h, read-out: Activity
[22] = test system: A549; test: Induction of apoptosis in human A549 cells assessed as necrotic cells at 2 uM after 24 hrs by annexin V/PI double staining FACScalibur flow cytometry (reference value: 0.529%); type: functional
[23] = test system: A549; test: Induction of apoptosis in human A549 cells assessed as late apoptotic cells at 2 uM after 24 hrs by annexin V/PI double staining FACScalibur flow cytometry (reference value: 0.406 %); type: functional
[24] = test system: A549; test: Induction of apoptosis in human A549 cells assessed as early apoptotic cells at 2 uM after 24 hrs by annexin V/PI double staining FACScalibur flow cytometry (reference value: 0.061%); type: functional
[25] = test system: A549; test: Induction of apoptosis in human A549 cells assessed as viable cells at 2 uM after 24 hrs by annexin V/PI double staining FACScalibur flow cytometry (reference value: 99%); type: functional; conditions: A549, 24 h, read-out: Activity
[26] = test system: A549; test: Induction of apoptosis in human A549 cells assessed as necrotic cells at 5 uM after 24 hrs by annexin V/PI double staining FACScalibur flow cytometry (reference value: 0.529%); type: functional
[27] = test system: A549; test: Induction of apoptosis in human A549 cells assessed as late apoptotic cells at 5 uM after 24 hrs by annexin V/PI double staining FACScalibur flow cytometry (reference value: 0.406 %); type: functional
[28] = test system: A549; test: Induction of apoptosis in human A549 cells assessed as early apoptotic cells at 5 uM after 24 hrs by annexin V/PI double staining FACScalibur flow cytometry (reference value: 0.061%); type: functional
[29] = test system: A549; test: Induction of apoptosis in human A549 cells assessed as viable cells at 5 uM after 24 hrs by annexin V/PI double staining FACScalibur flow cytometry (reference value: 99%); type: functional; conditions: A549, 24 h, read-out: Activity

For `Cn1cc(-c2nc3ccccc3n2C(=O)c2cccc(Br)c2)c2cc(Br)ccc21`, the GI50 [1] was 68.2 µM, the IC50 [2] was 39.7 µM and the GI50 [3] was 38.5 µM. For the same compound, the GI50 [4] was 67.3 µM and the inhibition [5] was 51%.

`COc1cccc(C(=O)n2c(-c3cn(C)c4ccc(OC)cc34)nc3ccccc32)c1` gave a GI50 [1] of 14.6 µM, an IC50 [2] of 3.3 µM and a GI50 [3] of 4.6 µM. The GI50 [4] was 11.7 µM and the inhibition [5] was 84%.

`COc1cccc(C(=O)n2c(-c3cn(C)c4ccc(Br)cc34)nc3ccccc32)c1` was tested, and the GI50 [1] was 18.2 µM, the IC50 [2] was 5.7 µM and the GI50 [3] was 10.8 µM. It also gave a GI50 [4] of 17.8 µM and an inhibition [5] of 78%.

`COc1ccc2c(c1)c(-c1nc3ccccc3n1C(=O)c1ccccc1OC)cn2C` showed a GI50 [1] of 23.9 µM, an IC50 [2] of 8.4 µM and a GI50 [3] of 11.9 µM. The GI50 [4] was 23.6 µM and the inhibition [5] was 73%.

In the case of `Cn1cc(-c2nc3ccccc3n2C(=O)c2cccc(Br)c2)c2ccccc21`, the GI50 [1] is reported as 63.4 µM, the IC50 [2] is reported as 35.2 µM and the GI50 [3] is reported as 34.2 µM. For the same compound, the GI50 [4] was 61.4 µM and the inhibition [5] was 52%.

`COc1cc2c(c(OC)c1OC)-c1ccc(OC)c(=O)cc1[C@@H](NC(C)=O)CC2` [COLCHICINE] was tested, and the GI50 [1] was 13.5 µM, the GI50 [3] was 4.4 µM and the GI50 [4] was 10.5 µM.

`COc1ccc2c(c1)c(-c1nc3ccccc3n1C(=O)c1cc(OC)c(OC)c(OC)c1)cn2C` showed a GI50 [1] of 5.1 µM, an IC50 [2] of 1.5 µM and an Activity [6] of 60.17%. The Activity [7] was 27.23%, the Activity [8] was 12.51% and the Activity [9] was 0%. The Activity [10] was 57.42%, the Activity [11] was 33.21% and the Activity [12] was 12.51%. The Activity [13] was 0%, the Activity [14] was 49.3% and the Activity [15] was 39.46%. For the same compound, the Activity [16] was 11.24%, the Activity [17] was 0% and the Activity [18] was 0.59%. It also gave an Activity [19] of 4.77%, an Activity [20] of 14.8% and a viability at 1 µM [21] of 79.8%. The Activity [22] was 0.543%, the Activity [23] was 5.13% and the Activity [24] was 17%. The viability at 2 µM [25] was 77.3%, the Activity [26] was 0.595% and the Activity [27] was 6.03%. For the same compound, the Activity [28] was 17.2%, the viability at 5 µM [29] was 76.2% and the GI50 [3] was 2.4 µM. For the same compound, the GI50 [4] was 3.8 µM and the inhibition [5] was 96%.

Work on `COc1ccc(C(=O)n2c(-c3cn(C)c4ccccc34)nc3ccccc32)cc1OC` yielded a GI50 [1] of 10.2 µM, an IC50 [2] of 2.1 µM and a GI50 [3] of 3.1 µM. The GI50 [4] was 8.4 µM and the inhibition [5] was 87%.

With `COc1ccc(C(=O)n2c(-c3cn(C)c4ccccc34)nc3ccccc32)cc1` the GI50 [1] was 16.3 µM, the IC50 [2] was 4.6 µM and the GI50 [3] was 10.4 µM. For the same compound, the GI50 [4] was 15.2 µM and the inhibition [5] was 80%.

Work on `Cn1cc(-c2nc3ccccc3n2C(=O)c2ccccc2Br)c2ccccc21` yielded a GI50 [1] of 70.1 µM, an IC50 [2] of 42.9 µM and a GI50 [3] of 43.2 µM. It also gave a GI50 [4] of 68.2 µM and an inhibition [5] of 50%.

`COc1ccc2c(c1)c(-c1nc3ccccc3n1C(=O)c1ccc(OC)c(OC)c1)cn2C` gave a GI50 [1] of 6.3 µM, an IC50 [2] of 1.7 µM and a GI50 [3] of 2.7 µM. The GI50 [4] was 5.1 µM and the inhibition [5] was 94%.

`COc1ccc(C(=O)n2c(-c3cn(C)c4ccc(Br)cc34)nc3ccccc32)cc1` showed a GI50 [1] of 19.2 µM, an IC50 [2] of 6.3 µM and a GI50 [3] of 11.3 µM. The GI50 [4] was 18.9 µM and the inhibition [5] was 75%.

`Cn1cc(-c2nc3ccccc3n2C(=O)c2ccccc2Br)c2cc(Br)ccc21` gave a GI50 [1] of 73.6 µM, an IC50 [2] of 45.6 µM and a GI50 [3] of 46.7 µM. The GI50 [4] was 72.1 µM and the inhibition [5] was 48%.
